Source: PubChem
Compounds with a hit are over-represented: about 3.9% of the library has one in this group of screens.
CHRM1 antagonist = human M1 muscarinic receptor antagonists, primary screen, CHO-K1 cells, Fluo-8 calcium fluorescence, 1536-well. Muscarinic acetylcholine receptor M1 (Homo sapiens), P11229. CHO-K1 hM1, ACh EC80 antagonist. inhibition, % at 3 µM. 360,000 compounds, 1.3% hits;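 active = percent inhibition above its own plate's cutoff, namely the mean of that plate's compound wells plus 3 SD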;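 also: peak over basal fluorescence ratio during 140 s after agonist addition; 0% = ACh EC80 plus DMSO and 100% = DMSO alone without agonist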
Target sequence (P11229 whole entry, looked up): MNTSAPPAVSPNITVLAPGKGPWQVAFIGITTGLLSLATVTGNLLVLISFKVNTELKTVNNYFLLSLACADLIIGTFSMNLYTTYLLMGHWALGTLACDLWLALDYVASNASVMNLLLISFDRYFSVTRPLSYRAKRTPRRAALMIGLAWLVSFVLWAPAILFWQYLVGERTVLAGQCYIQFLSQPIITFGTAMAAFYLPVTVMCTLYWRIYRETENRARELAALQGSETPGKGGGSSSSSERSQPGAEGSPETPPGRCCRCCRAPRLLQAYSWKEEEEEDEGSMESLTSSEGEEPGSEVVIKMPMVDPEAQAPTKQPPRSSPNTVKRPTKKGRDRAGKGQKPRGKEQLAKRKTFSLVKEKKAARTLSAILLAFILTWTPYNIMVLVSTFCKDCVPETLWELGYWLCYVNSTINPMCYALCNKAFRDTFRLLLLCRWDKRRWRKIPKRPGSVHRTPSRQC
HTR2A ag = mouse Htr2a agonists via beta-arrestin recruitment, primary screen, cell-based, luminescence. 5-hydroxytryptamine receptor 2A (Mus musculus), P35363. CHO-K1 mHTR2A beta-arrestin complementation; percent of 30 µM serotonin response. activation, % at 7.6 µM. 360,000 compounds, 0.66% hits. AID 624169, 2012;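 active = activation above a run cutoff, the mean activation of all tested compounds plus 3 SD, cut at about 14% in these data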;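 also: 0% = plate median of compound wells and 100% = 30 µM serotonin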
TAAR1 ag = human TAAR1 agonists, primary screen, Fluo-8 calcium fluorescence, CHO RD-HGA16 cells. Trace amine-associated receptor 1 (Homo sapiens), Q96RJ0. vehicle wells 0%, saturating PEA agonist 100%. activation, % at 3 µM. 360,000 compounds, 0.99% hits;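 active = activation above the mean activation of all test compounds in the run plus 3 SD, cut at about 38% in these data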
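Signal – calcium-sensitive Fluo-8 signal, excitation 470-495, emission 515-575 nm · System – RD-HGA16 (CHO) cells co-expressing Gα16 and hTAAR1 · Incubation – 17-24 h seeding, 75 min 37 °C dye, 30 min RT · Compound dosing – 3 µM single concentration · Repeats – no replicates (n 1)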
CHRM1 PAM = human M1 muscarinic receptor positive allosteric modulators, primary screen, CHO-K1 cells, Fluo-8 calcium fluorescence, 1536-well; CHO-K1 hM1, ACh EC20; 0% = ACh EC20, 100% = maximal ACh; AID 588819, 2011; Muscarinic acetylcholine receptor M1 (Homo sapiens), P11229; activation, % at 3 µM; 360,000 compounds, 0.088% hits; in the data active = activation above about 19%, passing the limit was not always enough
TAAR1 antagonist = human TAAR1 antagonists, primary screen, Fluo-8 calcium fluorescence, CHO RD-HGA16 cells; Trace amine-associated receptor 1 (Homo sapiens), Q96RJ0; antagonist; inhibition, % at 3 µM; 360,000 compounds, 1.5% hits; AID 624466, 2012;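 active = inhibition above a per-plate cutoff, the mean inhibition of test compounds on that plate plus 3 SD, cut at about 49% in these data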;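 also: 0% = DMSO plus EC80 beta-PEA response and 100% = DMSO alone without agonist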
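System: CHO RD-HGA16 cells bearing hTAAR1. Reagent: EC80 β-phenethylamine stimulus. Schedule: seeding 17-24 h prior, 75-min 37 °C, 30-min RT dye loading. Signal: Fluo-8 intracellular calcium dye fluorescence, real-time kinetic reads. Read-out: % inhibition from peak post-agonist over basal fluorescence ratio. Benchmarks: vehicle wells and EC80 agonist wells. Replicates: n of 1.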
CHRM1 agonist = human M1 muscarinic receptor agonists, primary screen, Fluo-8 calcium fluorescence, CHO-K1 cells, HTS; Muscarinic acetylcholine receptor M1 (Homo sapiens), P11229; CHO-K1 hM1, agonist mode; 0% DMSO, 100% acetylcholine EC100; activation, % at 3 µM; 360,000 compounds, 0.33% hits; AID 588814, 2011;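 active = activation above the run's mean compound activation plus 3 SD, cut at about 16% in these data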;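 also: peak over basal fluorescence ratio within a 140 s kinetic read after compound addition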
* hit, by the source's call; nt = no result shown.

SMILES	CHRM1 antagonist	HTR2A ag	TAAR1 ag	CHRM1 PAM	TAAR1 antagonist	CHRM1 agonist
C=CCc1cc(Cl)ccc1OCCCNC(C)C	13	-3	35	-9	-3	-12
C=C1C(C(=O)Nc2ccccc2)C1C(=O)Nc1ccccc1 (stereo not drawn)	-2	1	0	7	-23	-4
COc1ccccc1NNC(=O)c1cccnc1Oc1ccccc1	-15	0	3	6	-25	-1
Cc1cc(N2CCCC2)ccc1/C=C1\NC(=S)N(C)C1=O	18	-3	51*	-13	32	23*
c1csc(CCNc2ncnc3sc4c(c23)CCC4)c1	33*	3	-3	-18	18	2
CC(C)(C)n1nnnc1C(c1ccccc1)N1CCN(C/C=C/c2ccccc2)CC1 (stereo not drawn)	63*	-3	0	-24	-12	-4
Cc1cccc(C(=O)N[C@H](C(=O)Nc2ccc(S(=O)(=O)NC3=NCCCCC3)cc2)C(C)C)c1	-7	-3	6	15	-13	-15
CCOc1ccc(N(CC(=O)NCCSCc2ccco2)S(=O)(=O)c2ccc(C)cc2)cc1	-5	14	1	4	-4	-2
O=C(c1cccc(C(F)(F)F)c1)C1CCCN(Cc2cccc(OCCO)c2)C1 (stereo not drawn)	39*	-7	4	-31	19	-11
COc1ccc(Br)cc1C=NNS(=O)(=O)c1ccc(C)cc1	33*	12	0	-19	-12	1
CC1(C)CC(=O)C(C(C2=C(O)CC(C)(C)CC2=O)c2ccc(O)c([N+](=O)[O-])c2)=C(O)C1	-4	1	8	5	0	-6
COc1ccc(CCN2CC(C(=O)N(C)CCn3nc(C)cc3C)CCC2=O)cc1 (stereo not drawn)	-1	-4	2	-2	-25	-1
CC(C)c1ccc(CN(C)CC(O)c2ccccc2)cc1 (stereo not drawn)	-3	-1	1	-6	-3	-7
CC(Oc1cccc(Cl)c1)C(=O)Nc1ccc(S(=O)(=O)NC2=NCCCCC2)cc1 (stereo not drawn)	-8	8	40*	7	13	12
CC(C)c1ccc(NC(=O)Nc2nc(C(N)CCc3ccccc3)cs2)cc1 (stereo not drawn)	1	11	42*	1	33	-2
O=C(CN1CCN(C(c2ccccc2)c2ccccc2)CC1)NCc1ccccc1	6	-7	9	-22	8	-14
CCCCNC(=NCc1cccc(C(F)(F)F)c1)Nc1ccccc1	-2	-4	18	-2	13	-5
COc1ccc(OCc2csc(N)n2)cc1	2	-3	0	5	-10	-3
CC(=O)Nc1sc2c(c1C(c1ccccn1)N1CCN(C)CC1)CCCC2 (stereo not drawn)	48*	-1	7	-21	-7	-5
CCc1sc(C(=O)Nc2ncccc2O)cc1C	-28	0	0	25*	-3	5
CC[n+]1c(/C=C/N(C)c2ccccc2)n(-c2ccccc2)c2ccc(-c3nc4ccccc4s3)cc21	98*	20*	nt	-30	nt	-6
Cc1ccc(-c2nn(CC(=O)N(C)C)c(=O)c3ccccc23)cc1S(=O)(=O)N(C)C	-50	4	9	21*	2	-3
O=C(Nc1ccc(Cl)cc1)OCC12COCN1COC2	nt	nt	9	nt	13	nt
CC(O)CN(C)CC/C=C1/c2ccccc2CSc2ccccc21 (stereo not drawn)	63*	-5	-2	-24	8	-10
